One may read the Ki as a dissociation constant, usually derived from enzyme kinetics or from competition with a known ligand. By Kd is commonly meant the free concentration of one partner at which half of the binding sites on the other are occupied at equilibrium, for simple one-to-one binding. One may read the IC50 as the point on the concentration scale where inhibition reaches its midpoint. Higher therefore signals weaker potency in that assay. What is called EC50 is the midpoint of the concentration-response curve. The low end stands for a more potent agent, the high end for a less potent agent.

The text below walks through data of article PMC7586407 (Journal of Medicinal Chemistry, 2020).

For data set [1], the target named is T1, MIF (Homo sapiens, UniProt P14174).
T1 sequence (P14174 2-115 limits assumed): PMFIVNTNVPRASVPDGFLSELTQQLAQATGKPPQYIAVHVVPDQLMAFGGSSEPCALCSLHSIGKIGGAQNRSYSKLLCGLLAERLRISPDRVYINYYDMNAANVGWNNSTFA
As to the kind of experiment: MIF tautomerase activity assay with 4-HPP as substrate. The following applies: for LE (ligand efficiency): LE = 1.4(−log IC50)/N; for LLE (lipophilic ligand efficiency): LLE = pIC50 – C log P.

For data set [2], the target named is T1, MIF. Briefly: FID assay with 7 as fluorescent indicator. The following applies: 7 50 nM, MIF 100 nM, PBS pH 7.4; calculated from EC50 by eq 1. The class given is binding.
Data set [3] can be described thus: Fluorescence quantum yield and fluorescence lifetime. It is filed as physicochemical. The following applies: relative to 4-MU, excitation 330 nm.
Data set [4] deals with A549 cells. Briefly: MTS cell viability assay. The class given is cell-based. The following applies: concentrations below 20 μM, 24 h of treatment.
In data set [5] the test system is A549 cells. As to the kind of experiment: Colony formation. The class given is cell-based. The following applies: 10 days. The method, boiled down: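 A549 cells seeded at 100 cells/well in RPMI with 10% FBS and 100 U/mL penicillin/streptomycin, then incubated overnight. Exposed to test compound for 10 days; final DMSO 0.2%, with 0.2% DMSO as vehicle control. Fixed with 4% paraformaldehyde (20 min), stained with 0.5% crystal violet (20 min), photographed and image-analysed. A colony is an aggregate of >50 cells.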

The test system of data set [6] is MIF-induced ERK phosphorylation in A549 cells. Briefly: MIF-induced ERK phosphorylation, Western blot. It is filed as cell-based. The following applies: 10 μM, 150 ng/mL MIF. On the technique in general: Immunoblotting shows a protein as a band on a membrane.
Data set [7] concerns the target bovine serum albumin (BSA) (Bos taurus, UniProt P02769). As to the kind of experiment: Fluorescence quenching control with BSA. It is filed as binding. The following applies: 800 nM BSA, 50 nM fluorophore.
Data set [8] addresses T2, MIF–sCD74 interaction (Homo sapiens, UniProt P14174).
T2 sequence (P14174 2-115 limits assumed): T1 sequence (P14174 2-115 limits assumed)
Briefly: ELISA of MBP–sCD74 binding to coated MIF. The following applies: at concentrations up to 50 μM. The essentials: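 Recombinant C-terminal His-tagged human MIF (E. coli-expressed, Ni-purified) coated at 250 nM overnight at 4 °C, then blocked with 2% BSA and washed. His/MBP-purified MBP–sCD74 (500 nM) was premixed with test compound (1–100 μM, added in DMSO) for 10 min at RT, then applied to wells for 30 min at RT. Controls: DMSO vehicle and no-sCD74. Detection used rabbit anti-CD74 (1:1000) then goat anti-rabbit HRP (1:1000), each 30 min at RT.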
(ELISA stands for enzyme-linked immunosorbent assay.)

Data set [9] has as its target T1, MIF. As to the kind of experiment: FID assay with 6d as fluorescent indicator. It is filed as binding.

Sequence of bovine serum albumin (BSA) (P02769 25-607): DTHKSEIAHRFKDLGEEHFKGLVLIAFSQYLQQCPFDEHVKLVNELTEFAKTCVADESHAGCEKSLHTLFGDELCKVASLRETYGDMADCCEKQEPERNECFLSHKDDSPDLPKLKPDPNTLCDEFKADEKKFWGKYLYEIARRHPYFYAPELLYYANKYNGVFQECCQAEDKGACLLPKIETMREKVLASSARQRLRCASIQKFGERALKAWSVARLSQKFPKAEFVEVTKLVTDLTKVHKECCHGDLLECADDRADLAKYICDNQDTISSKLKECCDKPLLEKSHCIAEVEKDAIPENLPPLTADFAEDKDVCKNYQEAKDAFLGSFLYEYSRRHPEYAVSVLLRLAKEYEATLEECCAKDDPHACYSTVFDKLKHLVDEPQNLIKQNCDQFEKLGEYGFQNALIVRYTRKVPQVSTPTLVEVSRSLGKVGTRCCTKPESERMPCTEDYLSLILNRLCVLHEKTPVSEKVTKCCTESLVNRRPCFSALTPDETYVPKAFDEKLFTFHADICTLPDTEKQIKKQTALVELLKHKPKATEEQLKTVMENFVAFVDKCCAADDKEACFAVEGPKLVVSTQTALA

Take “4-(4-(isoquinolin-3-yl)-1H-1,2,3-triazol-1-yl)phenol [Compound 10, reference compound]”: the Ki in [1] (4-HPP conversion assay, Ki = IC50/(1 + 0.5/Km)) amounted to 440 ± 30 nM. The Kd in [2] was 470 ± 80 nM.
For `O=c1oc2cc(O)ccc2cc1-c1ccccc1` [Compound 6a, 7-Hydroxy-3-phenyl-2H-chromen-2-one], the “enhanced potency compared to inhibitor 2” value in data set [1] (Ki ratio vs 2) is listed as 10 fold.
In data set [3], `COc1ccc(-c2cc3ccc(O)cc3oc2=O)cc1` [Compound 6d, 7-Hydroxy-3-(4-methoxyphenyl)-2H-chromen-2-one] came in with a fluorescence quantum yield of 0.25.
With `O=C(O)c1ccc(-c2ccc(-c3cc4ccc(O)cc4oc3=O)cc2)cc1` [Compound 7, 4′-(7-Hydroxy-2-oxo-2H-chromen-3-yl)-[1,1′-biphenyl]-4-carboxylic Acid], in [1], the IC50 is 71 ± 3 nM, the “LE (ligand efficiency)” value is listed as 0.37 and the “LLE (lipophilic ligand efficiency)” value is on record as 5.80. In addition, the “mode of inhibition (enzyme kinetics)” value in data set [1] (Lineweaver–Burk plot vs 4-HPP) is recorded as “binds in competition with 4-HPP”. Moreover, the “increased potency compared to precursor 6l” value in [1] (vs 6l) came out at 10 fold. Besides, in data set [4], the cell viability entry is “did not inhibit cell viability”. The colony formation result in data set [5] (2.5 μM) is on record as “significantly lower numbers of colonies”. Further, the colony formation result in data set [5] (10 μM) is given as “significantly lower numbers of colonies”. In [6], the “MIF-induced ERK phosphorylation” value was “attenuated MIF-induced ERK phosphorylation”. The fluorescence quantum yield in data set [3] came out at 0.32. Also, the “fluorescence quenching by BSA” value in data set [7] is on record as “no fluorescence quenching”.
In the case of `COc1ccc(N2Cc3ccc(O)cc3OC2=O)cc1OC` [Compound 8, 3-(3,4-Dimethoxyphenyl)-7-hydroxy-3,4-dihydro-2H-benzo[e][1,3]oxazin-2-one, reference compound], the “inhibition of MIF–sCD74 binding” value in data set [8] is given as “did not demonstrate inhibition”. Besides, in [1], the “LE (ligand efficiency)” value amounted to 0.43 and the “LLE (lipophilic ligand efficiency)” value was determined as 4.85. Moreover, the EC50 in data set [9] was found to be 386 ± 44 nM.
On to `O=C(NCc1cn(-c2ccc(O)c(F)c2)nn1)c1cc2cc(Cl)ccc2[nH]1` [Compound 13, 5-chloro-N-((1-(3-fluoro-4-hydroxyphenyl)-1H-1,2,3-triazol-4-yl)methyl)-1H-indole-2-carboxamide, reference compound], for which, in [1], the “LE (ligand efficiency)” value is listed as 0.30 and the “LLE (lipophilic ligand efficiency)” value came to 2.05. Besides, the colony formation entry in data set [5] (10 μM) is “inhibited colony formation”.
For `COC(=O)CC1CC(c2ccc(O)cc2)=NO1` (stereo not drawn) [ISO-1, methyl 2-(3-(4-hydroxyphenyl)-4,5-dihydroisoxazol-5-yl)acetate, reference compound], the “inhibition of MIF–sCD74 binding” value in data set [8] is “did not demonstrate inhibition”. For the same compound, in data set [5] (100 μM), the colony formation entry is “inhibited colony formation”.
